Test [1] addresses T1, Decaprenylphosphoryl-beta-D-ribose oxidase (Mycobacterium smegmatis (strain ATCC 700084 / mc(2)155)) (UniProt A0R607).
T1 sequence (whole entry): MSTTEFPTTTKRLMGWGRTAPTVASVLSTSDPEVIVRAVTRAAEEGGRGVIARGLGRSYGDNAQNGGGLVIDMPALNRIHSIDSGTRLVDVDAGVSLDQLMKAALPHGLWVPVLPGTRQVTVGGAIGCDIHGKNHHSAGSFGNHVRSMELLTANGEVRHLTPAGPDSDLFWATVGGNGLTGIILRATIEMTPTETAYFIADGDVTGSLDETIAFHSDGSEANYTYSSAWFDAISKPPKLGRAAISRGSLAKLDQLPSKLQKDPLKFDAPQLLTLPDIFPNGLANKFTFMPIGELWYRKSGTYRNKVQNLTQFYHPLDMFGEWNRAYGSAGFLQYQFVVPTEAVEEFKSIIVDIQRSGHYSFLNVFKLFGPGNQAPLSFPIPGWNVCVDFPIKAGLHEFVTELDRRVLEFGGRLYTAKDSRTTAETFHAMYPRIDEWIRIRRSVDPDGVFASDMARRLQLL
The test is described as follows: Inhibition of DprE1 in Mycolicibacterium smegmatis MC2 155 lysate assessed as reduction in epimerization of P[14C]RPP to DP[14C]A at 70 uM measured after 1.5 hrs in presence of NADH by TLC-based autoradiography. It is filed as subcellular. In a few lines: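 Cell-free DPA synthesis used a membrane/cell-envelope fraction (430 µg), spun at 100 000 × g, from sonicated M. smegmatis mc2155. The fraction was incubated 1.5 h with 15,000 dpm P[14C]RPP and NADH. BTZ was used at 70 µM and test compounds at 700 µM final, both added from DMSO stocks. Lipids were extracted, 25% was resolved by TLC, and autoradiography ran 8 days at -80 °C.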

Test [2] deals with T2, Decaprenylphosphoryl-beta-D-ribose oxidase (Mycobacterium tuberculosis (strain ATCC 25618 / H37Rv)) (UniProt P9WJF1).
T2 sequence (whole entry): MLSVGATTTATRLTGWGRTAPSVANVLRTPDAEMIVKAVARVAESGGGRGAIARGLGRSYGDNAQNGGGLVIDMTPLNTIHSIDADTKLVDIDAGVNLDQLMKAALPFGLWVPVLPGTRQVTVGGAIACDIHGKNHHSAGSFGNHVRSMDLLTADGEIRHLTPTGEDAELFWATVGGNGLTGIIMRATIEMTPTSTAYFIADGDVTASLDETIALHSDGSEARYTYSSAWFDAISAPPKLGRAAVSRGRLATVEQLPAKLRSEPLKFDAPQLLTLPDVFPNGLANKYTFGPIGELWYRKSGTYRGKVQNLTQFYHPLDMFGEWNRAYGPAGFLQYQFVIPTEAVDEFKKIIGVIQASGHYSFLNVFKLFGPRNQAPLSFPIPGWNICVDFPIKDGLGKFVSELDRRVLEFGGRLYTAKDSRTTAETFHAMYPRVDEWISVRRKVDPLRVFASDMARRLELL
The test is described as follows: Inhibition of DprE1 in Mycobacterium tuberculosis H37Rv assessed as accumulation of trehalose monomycolates at 10 times MIC measured after 24 hrs in presence of [14C]-acetate by TLC-based autoradiography. The essentials:
(§1)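 M. tuberculosis H37Rv cultures were exposed to compound at final 10× or 100× MIC, or to DMSO, together with [14C]-acetate at 1 µCi/ml final. After 24 h, lipids were extracted in CHCl3/CH3OH (2:1) for 2 h at 65 °C and given two Folch washes. Extracts were run on TLC in CHCl3/CH3OH/H2O (20:4:0.5), then autoradiographed for 7 days at -80 °C.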

Test [3] concerns the target T2, Decaprenylphosphoryl-beta-D-ribose oxidase (Mycobacterium tuberculosis (strain ATCC 25618 / H37Rv)). The test is described as follows: Inhibition of DprE1 in Mycobacterium tuberculosis H37Rv assessed as accumulation of trehalose dimycolates at 10 times MIC measured after 24 hrs in presence of [14C]-acetate by TLC-based autoradiography. The essentials: as §1
In test [4] the test system is Mycobacterium tuberculosis. The test can be described thus: Antitubercular activity against Mycobacterium tuberculosis H37Rv. Type of test: functional.

Converted amounts (≈) assume the structure as drawn. The source made the active and inactive calls. The rule behind the calls is not given here.

As for `C[C@H]1COC2(CCN(c3nc(=O)c4cc(C(F)(F)F)cc([N+](=O)[O-])c4s3)CC2)O1`, the inhibition result in test [1], in test [2] and in test [3] was “Active” throughout.

In the case of `O=[N+]([O-])c1cn2c(n1)OC[C@@H](OCc1ccc(OC(F)(F)F)cc1)C2` [PRETOMANID], the minimal inhibitory concentration (MIC) – broadly, the lowest concentration that inhibits growth of the organism – in test [4] lay in the range of 0.05 to 0.7 µM (≈ 0.018 to 0.251 µg/mL).

(Values after ChEMBL document CHEMBL4373711, “Development of 3,5-Dinitrophenyl-Containing 1,2,4-Triazoles and Their Trifluoromethyl Analogues as Highly Efficient Antitubercular Agents Inhibiting Decaprenylphosphoryl-β-d-ribofuranose 2'-Oxidase” (J Med Chem, 2019).)
